Reference: article PMC7288582 (ACS Omega, 2020)

Columns and labels:
LOX = biological target: T1, LOX (Glycine max, UniProt P08170); assay: LOX inhibition, spectrophotometric assay; assay type: biochemical
T1 sequence (P08170 1-839): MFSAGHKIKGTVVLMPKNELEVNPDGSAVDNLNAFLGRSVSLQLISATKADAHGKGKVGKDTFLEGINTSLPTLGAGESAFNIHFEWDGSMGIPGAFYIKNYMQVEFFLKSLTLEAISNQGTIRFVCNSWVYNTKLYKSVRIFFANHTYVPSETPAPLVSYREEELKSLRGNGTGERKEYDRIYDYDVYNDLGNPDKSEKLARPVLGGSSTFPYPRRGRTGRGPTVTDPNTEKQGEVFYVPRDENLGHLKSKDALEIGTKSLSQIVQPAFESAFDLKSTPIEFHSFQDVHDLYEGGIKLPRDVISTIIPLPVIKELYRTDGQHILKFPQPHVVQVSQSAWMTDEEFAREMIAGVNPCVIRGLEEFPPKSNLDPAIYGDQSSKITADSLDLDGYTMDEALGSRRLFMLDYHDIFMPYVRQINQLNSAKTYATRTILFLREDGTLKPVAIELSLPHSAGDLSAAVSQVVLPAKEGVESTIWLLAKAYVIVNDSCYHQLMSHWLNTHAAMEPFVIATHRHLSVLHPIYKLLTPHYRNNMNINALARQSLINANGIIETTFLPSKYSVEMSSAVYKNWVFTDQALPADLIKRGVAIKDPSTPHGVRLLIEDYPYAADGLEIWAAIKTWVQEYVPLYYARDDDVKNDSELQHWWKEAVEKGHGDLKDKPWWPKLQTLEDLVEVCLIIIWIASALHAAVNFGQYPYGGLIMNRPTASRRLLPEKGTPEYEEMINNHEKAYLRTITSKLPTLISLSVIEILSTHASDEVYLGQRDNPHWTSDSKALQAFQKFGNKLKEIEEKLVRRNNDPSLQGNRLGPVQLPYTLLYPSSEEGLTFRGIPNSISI

[1] = biological target: T2, α-amylase from hog pancreas (Sus scrofa, UniProt P00690); assay: biochemical
T2 sequence (P00690 16-511): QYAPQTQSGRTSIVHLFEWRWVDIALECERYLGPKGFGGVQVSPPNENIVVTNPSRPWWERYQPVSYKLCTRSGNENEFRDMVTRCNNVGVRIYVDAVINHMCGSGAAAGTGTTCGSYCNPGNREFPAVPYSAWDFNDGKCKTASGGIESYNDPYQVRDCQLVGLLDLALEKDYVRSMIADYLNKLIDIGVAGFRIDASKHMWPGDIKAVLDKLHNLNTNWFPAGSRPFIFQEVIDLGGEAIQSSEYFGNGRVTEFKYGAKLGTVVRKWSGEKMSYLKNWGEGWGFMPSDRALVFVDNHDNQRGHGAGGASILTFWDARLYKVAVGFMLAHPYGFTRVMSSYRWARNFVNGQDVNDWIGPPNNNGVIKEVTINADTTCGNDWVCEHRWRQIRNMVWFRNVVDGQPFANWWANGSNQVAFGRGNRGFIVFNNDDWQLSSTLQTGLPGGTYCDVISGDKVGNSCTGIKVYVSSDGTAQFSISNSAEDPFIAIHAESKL

[2] = DPPH radical scavenging assay; settings: antioxidant activity
Outline: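 Test material was polyphenolic-rich plant extracts from pressurized 50% ethanol extraction at 80 °C, microfiltration at 0.45 μm, then nanofiltration on a 200–300 Da polyamide membrane. A modified literature method was used: graded concentrations of extract or standard were mixed with methanolic DPPH solution and absorbance was read at 519 nm. Data were reported as mean ± standard deviation (n = 3).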

[3] = biological target: α-glucosidase from Saccharomyces cerevisiae (Saccharomyces cerevisiae, UniProt P53341); assay: α-Glucosidase inhibition assay; assay type: biochemical
α-glucosidase from Saccharomyces cerevisiae, sequence (P53341 whole entry): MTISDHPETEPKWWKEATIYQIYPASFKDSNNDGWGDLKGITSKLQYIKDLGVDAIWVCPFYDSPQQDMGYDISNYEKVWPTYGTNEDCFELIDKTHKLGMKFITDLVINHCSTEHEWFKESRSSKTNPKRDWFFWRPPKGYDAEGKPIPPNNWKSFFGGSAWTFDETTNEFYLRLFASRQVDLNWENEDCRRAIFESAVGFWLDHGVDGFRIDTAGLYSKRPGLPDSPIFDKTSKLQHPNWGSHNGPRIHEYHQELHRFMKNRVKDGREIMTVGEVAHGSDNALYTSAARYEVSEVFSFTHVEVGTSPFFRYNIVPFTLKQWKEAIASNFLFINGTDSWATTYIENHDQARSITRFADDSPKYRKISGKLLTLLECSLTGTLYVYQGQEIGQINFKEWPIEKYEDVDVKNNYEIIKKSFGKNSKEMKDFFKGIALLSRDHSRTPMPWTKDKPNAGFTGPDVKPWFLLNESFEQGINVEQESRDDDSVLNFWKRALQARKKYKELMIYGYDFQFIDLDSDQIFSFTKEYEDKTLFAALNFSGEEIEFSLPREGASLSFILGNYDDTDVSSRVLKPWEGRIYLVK

SMILES	IC50 (LOX) [µM]	IC50 [1] [µM]	DPPH, EC50 [2] [µg/mL]	IC50 [3] [µM]
O=C(/C=C/c1ccc(O)c(O)c1)O[C@@H]1C[C@](O)(C(=O)O)C[C@@H](O)[C@H]1O [chlorogenic acid]	230	5.19	–	–
O=C1O[C@H]([C@@H](O)CO)C(O)=C1O [ascorbic acid (vitamin C), ascorbic acid]	–	–	3.6 ± 0.2	–
O=c1cc(-c2ccc(O)c(O)c2)oc2cc(O)cc(O)c12 [luteolin]	109	68.2	–	100
C[C@@H]1O[C@@H](OC[C@H]2O[C@@H](Oc3c(-c4ccc(O)c(O)c4)oc4cc(O)cc(O)c4c3=O)[C@H](O)[C@@H](O)[C@@H]2O)[C@H](O)[C@H](O)[C@H]1O [rutin]	75.8	18.7	–	10.8

More lines, main results first:

IC50 (LOX) [µM]	IC50 [1] [µM]	DPPH, EC50 [2] [µg/mL]	SMILES	IC50 [3] [µM]
306	2.55	–	O=C(/C=C/c1ccc(O)c(O)c1)O[C@H](Cc1ccc(O)c(O)c1)C(=O)O [rosmarinic acid]	12
212	20.8	–	O=c1c(O[C@@H]2O[C@H](CO)[C@@H](O)[C@H](O)[C@H]2O)c(-c2ccc(O)c(O)c2)oc2cc(O)cc(O)c12 [isoquercitrin, quercetin-3-β-qlucoside]	16.8
